Experimental data reported in article PMC9008867 (Therapeutic Advances in Medical Oncology, 2022).
“And” between values parts separate entries of the source, which are not always exact repeats. Equal values may be shown once. Read-outs that look alike come from different tables or passages of the source.

How the values were obtained:
[1] = system: Asian patients with advanced or metastatic malignancies; test: Adverse events; format: in vivo, human; conditions: Schedule 1; patients n (%)
How it was run: (§1)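 Test compound given orally by schedule. Schedule 1: Mon/Thu, 28-day cycle. Schedule 2: Mondays weekly, 28-day cycle. Schedule 3: Mon/Wed for 2 of 3 weeks, 21-day cycle. Schedule 4: Mon/Wed/Fri, 28-day cycle. All patients received anorexia/nausea prophylaxis. AEs were recorded up to 30 days after the last dose and graded every 2 weeks for cycles 1–2, then every 4 weeks.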

[2] = system: Asian patients with advanced or metastatic malignancies; test: Adverse events; format: in vivo, human; conditions: Schedule 3; patients n (%)
How it was run: as §1

[3] = system: Asian patients with advanced or metastatic malignancies; test: Adverse events; format: in vivo, human; conditions: Schedule 4; patients n (%)
How it was run: as §1

[4] = system: Asian patients with advanced or metastatic malignancies; format: in vivo, human
XPO1 = XPO1 mRNA expression in PBMCs/leukocytes by qRT-PCR pre and post dose; format: in vivo, human; conditions: 40 and 50 mg/m^2, 10 patients assessed
tumour biopsies = test: Immunohistochemistry of paired pretreatment and ontreatment tumour biopsies; format: in vivo, human
How it was run: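 Paired pretreatment and on-treatment tumour biopsies came from six consenting dose-escalation patients. IHC covered […], Ki67 for proliferation, and ApopTag and cleaved caspase 3 for apoptosis.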

[5] = system: advanced or metastatic malignancies; test: Antitumour response; format: in vivo, human
How it was run: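 Solid tumours were imaged by CT or MRI and scored by RECIST 1.1. NHL was scored by IWG criteria; CTCL by consensus criteria with mSWAT skin scoring plus nodes, blood and viscera. Response was documented at least once at 8 weeks, then every two cycles. Evaluable patients had ≥1 dose and ≥1 postbaseline scan. Expansion dosing: flat 60 mg on days 1, 4, 8, 11 of 21-day cycles.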

[6] = system: human melanoma cell lines; conditions: cited from earlier work
[7] = expansion phase, with drug holiday and pre-emptive antiemetic regimen
[8] = after 6 weeks of treatment vs baseline, lymphoma, thymoma, colorectal carcinoma
[9] = all dose levels, 74 evaluable patients
[10] = phase 1b expansion cohort, 35 evaluable patients

## O=C(/C=C\n1cnc(-c2cc(C(F)(F)F)cc(C(F)(F)F)c2)n1)NNc1cnccn1 [selinexor]
[1]
  Anaemia, Any grade: 1 (16.6) %
  Anorexia, Any grade: 4 (66.6) %
  Dehydration, Any grade: 1 (16.6) %
  Diarrhoea, Any grade: 2 (33.3) %
  Fatigue, Any grade: 6 (100) %
  Hypokalaemia, Any grade: 2 (33.3) %
  Hypomagnesemia, Any grade: 1 (16.6) %
  Hyponatremia, Any grade: 6 (100) %
  Nausea, Any grade: 1 (16.6) %
  Thrombocytopenia, Any grade: 2 (33.3) %
  Vomiting, Any grade: 1 (16.6) %
  Weight loss, Any grade: 1 (16.6) %
[2]
  Abdominal discomfort, Any grade: 3 (20) %
  Abdominal discomfort, G1/G2: 3 (20) %
  Anaemia, Any grade: 3 (20) %
  Anorexia, Any grade: 11 (73.33) %
  Conjunctivitis, Any grade: 1 (6.66) %
  Constipation, Any grade: 1 (6.66) %
  Dehydration, Any grade: 2 (13.33) %
  Diarrhoea, Any grade: 5 (33.33) %
  Dry skin, Any grade: 1 (6.66) %
  Dysgeusia, Any grade: 2 (13.33) %
  Edema, Any grade: 1 (6.66) %
  Fatigue, Any grade: 13 (86.66) %
  Giddiness, Any grade: 2 (13.33) %
  Hypocalcaemia, Any grade: 1 (6.66) %
  Hypokalaemia, Any grade: 4 (26.66) %
  Hypomagnesemia, Any grade: 6 (40) %
  Hyponatremia, Any grade: 13 (86.66) %
  Hypophosphatemia, Any grade: 6 (40) %
  Increased flatulence, Any grade: 1 (6.66) %
  Increased flatulence, G1/G2: 1 (6.66) %
  Lethargy, Any grade: 1 (6.66) %
  Nausea, Any grade: 4 (26.66) %
  Thrombocytopenia, Any grade: 4 (26.66) %
  Vomiting, Any grade: 5 (33.33) %
  Weight loss, Any grade: 4 (26.66) %
[3]
  Abdominal discomfort, Any grade: 2 (18.18) %
  Abdominal discomfort, G1/G2: 2 (18.18) %
  Anaemia, Any grade: 3 (27.27) %
  Anorexia, Any grade: 5 (45.45) %
  Cataract, Any grade: 1 (9.09) %
  Diarrhoea, Any grade: 4 (36.36) %
  Dysgeusia, Any grade: 2 (18.18) %
  Dyspnoea/Shortness of breath, Any grade: 3 (27.27) %
  Dyspnoea/Shortness of breath, G1/G2: 2 (18.18) %
  Dyspnoea/Shortness of breath, G3/G4: 1 (9.09) %
  Fatigue, Any grade: 11 (100) %
  Hypocalcaemia, Any grade: 1 (9.09) %
  Hypokalaemia, Any grade: 1 (9.09) %
  Hypomagnesemia, Any grade: 3 (27.27) %
  Hyponatremia, Any grade: 10 (90.90) %
  Hypophosphatemia, Any grade: 1 (9.09) %
  Nausea, Any grade: 2 (18.18) %
  Neutropenia, Any grade: 1 (9.09) %
  Thrombocytopenia, Any grade: 6 (54.54) %
  Vomiting, Any grade: 2 (18.18) %
  Weight loss, Any grade: 3 (27.27) %
[4]; 60 mg twice a week, 2 out of 3 weeks, Asian patients
  tolerability: well tolerated
[4]; dose expansion phase
  Grade 3 fatigue: 8%
  grade 3 or 4 anaemia: 2%
  grade 3 or 4 hyponatremia: 23%
  grade 3 or 4 thrombocytopenia: 5%
  grade 3 or 4 vomiting: 5%
[4]; expansion phase
  patients with grade 3 or 4 cytopenias: less than 3%
[4]; [7]
  grade 3 or more nausea: no grade 3 or more nausea
  incidence of nausea: 30%
[4]; phase 1b expansion cohort, none attributed to the study drug
  deaths: Five
[4]; phase 1b, patients n (%)
  Abdominal discomfort, Any grade: 5 (13.15) %
  Abdominal discomfort, G1/G2: 4 (10.52) %
  Abdominal discomfort, G3/G4: 1 (2.63) %
  Abdominal distension, Any grade: 1 (2.63) %
  Abdominal distension, G3/G4: 1 (2.63) %
  Abnormal thyroid function, Any grade: 2 (5.26) %
  Abnormal thyroid function, G1/G2: 2 (5.26) %
  Acute kidney injury, Any grade: 1 (2.63) %
  Acute kidney injury, G1/G2: 1 (2.63) %
  Anaemia, Any grade: 6 (15.78) %
  Anorexia, Any grade: 18 (47.36) %
  Ascites, Any grade: 2 (5.26) %
  Asthenia, Any grade: 1 (2.63) %
  Back pain, Any grade: 2 (5.26) %
  Blurring of vision, Any grade: 3 (7.89) %
  Blurring of vision, G1/G2: 3 (7.89) %
  Constipation, Any grade: 6 (15.78) %
  Cough, Any grade: 2 (5.26) %
  Dehydration, Any grade: 2 (5.26) %
  Diarrhoea, Any grade: 10 (26.31) %
  Dysgeusia, Any grade: 12 (31.57) %
  Dyspnoea/Shortness of breath, Any grade: 2 (5.26) %
  Dyspnoea/Shortness of breath, G1/G2: 2 (5.26) %
  Fever, Any grade: 2 (5.26) %
  Giddiness, Any grade: 3 (7.89) %
  Hyperglycaemia, Any grade: 2 (5.26) %
  Hypersalivation, Any grade: 1 (2.63) %
  Hyperuricaemia, Any grade: 1 (2.63) %
  Hypocalcaemia, Any grade: 1 (2.63) %
  Hypokalaemia, Any grade: 7 (18.42) %
  Hypomaganesemia, Any grade: 3 (7.89) %
  Hyponatremia, Any grade: 20 (52.63) %
  Hypophosphataemia, Any grade: 5 (13.15) %
  Increased creatinine, Any grade: 2 (5.26) %
  Increased creatinine, G1/G2: 2 (5.26) %
  Lethargy, Any grade: 1 (2.63) %
  Loss of Appetite, Any grade: 8 (21.05) %
  Mood swing, Any grade: 1 (2.63) %
  Mucositis, Any grade: 2 (5.26) %
  Nausea, Any grade: 12 (31.57) %
  Peripheral neuropathy, Any grade: 2 (5.26) %
  Peripheral neuropathy, G1/G2: 2 (5.26) %
  Pneumonia, Any grade: 1 (2.63) %
  Pulmonary embolism, Any grade: 1 (2.63) %
  Pulmonary embolism, G1/G2: 1 (2.63) %
  Raised amylase/lipase, Any grade: 1 (2.63) %
  Raised amylase/lipase, G1/G2: 1 (2.63) %
  Raised amylase/lipase, G3/G4: 1 (2.63) %
  Reflux, Any grade: 1 (2.63) %
  Rt buttock pain, Any grade: 1 (2.63) %
  Rt leg pain, Any grade: 1 (2.63) %
  Thrombocytopenia, Any grade: 6 (15.78) %
  Transaminitis, Any grade: 3 (7.89) %
  URTI, Any grade: 1 (2.63) %
  Urinary retention, Any grade: 1 (2.63) %
  Vomiting, Any grade: 8 (21.05) %
  Weight loss, Any grade: 6 (15.78) %
XPO1; 4 h post dose
  patients with at least twofold induction of XPO1 mRNA: nine
XPO1; 8 h post dose
  patients with greater than twofold mRNA increases in XPO1: all 10 patients
Tumour biopsies; [8]
  apoptosis in tumour samples (IHC): increase
  proliferation in tumour samples (IHC): marked decrease
Tumour biopsies; patient with NSCLC
  XPO1 cargo protein p53 localization in tumour sections: nuclear accumulation
[5]; [9]
  patients with prolonged stable disease of more than 12 weeks: 10
  prolonged stable disease of more than 12 weeks: 13.5% and 13%
[5]; all dose levels, 74 evaluable, two DLBCL, one Hodgkin's lymphoma, one thymoma
  patients with confirmed partial response: four
[5]; [10]
  at least stable disease or better as best response: 37.1%
  patients with at least stable disease or better as best response: 13
[5]; phase 1b expansion cohort, all colorectal cancer
  patients with prolonged stable disease of more than 12 weeks: four
[5]; whole study
  objective response (confirmed complete and partial response rate): 8%
[6]
  PD-L1 gene expression: induced
